CHOP inh = blocks CHOP induction under ER stress; 3.8% of 220,000 active; AID 2732; CHO-K1 CHOP-promoter luciferase, tunicamycin-induced, 15-18 h; inhibition, % at 10 µM;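 active = compounds that reduced the stress-induced luciferase reporter signal by more than about 70% of percent inhibition, limit read from the data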
MT stabilizer = microtubule stabilizers in HeLa cells; HeLa tubulin immunostaining HCS, 24 h; share of cells brighter than vehicle mean+2SD; % tubulin-high responders, % at 10 µM; 0.83% of 200,000 active; AID 2205;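 active = plate Z-score above 3 for both tubulin-high and condensed-nucleus cell shares, with cell loss under 80%, at 10 µM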;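 note: anti alpha tubulin signal scored within the nucleus-defined area of each cell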
Dynein transport = dynein cargo transport inhibition | 3617.4 mouse cells, GR-EGFP nuclear translocation imaging; test concentration mostly 20 µM; stimulated with dexamethasone, 1 µM; stronger effect = lower value | z-score, hits read low | 0.47% of 220,000 active;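 active = plate z-score of nuclear minus cytoplasmic receptor signal below a set negative limit, without overly bright fluorescence or cell loss, cut at about -3.5 in these data, passing the limit was not always enough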;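 note: z-score of nuclear minus cytoplasmic ring GR-EGFP intensity difference per well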
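Buffer or medium: tet-free medium with charcoal-stripped serum / Also added: dexamethasone agonist, 1.0 µM final, for 30 min / Timing: induction 48 h, compound 1 h, agonist 30 min / Measured by: high-content fluorescence imaging after fixation / Read-out: nuclear-to-cytoplasmic GR-EGFP distribution per well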
bCat nuc transl = alters nuclear translocation of beta-catenin in HeLa cells; immunofluorescence imaging; nuclear translocation activity, % at 5 µM; 0.3% of 190,000 active; AID 1665;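 active = nuclear translocation activity above 50% at 5 µM, with a well cell count of 50 or more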;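 note: per-cell ratio of nuclear to cytoplasmic median beta-catenin stain intensity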
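Test system: human HeLa cells, endogenous beta-catenin. Times: 24 h compound exposure, 37°C. Measured by: beta-catenin immunofluorescence imaging with DAPI.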
Lmaj promast = reduces viability of Leishmania major promastigotes; AID 1063; 9% of 200,000 active; resazurin fluorescence viability; inhibition, % at 10 µM; in the data active = inhibition above about 50%;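 note: promastigotes grown with compound for 44 hours at 28 °C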
Autophagy HCS = modulators of autophagy; AID 463193; calls only at 10 µM (by protocol); 0.98% of 190,000 active; MEF GFP-LC3 puncta imaging; test concentration mostly 10 µM;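 active = percentage of spot-positive cells more than 3 SD above its plate mean, without a fluorescence outlier flag or 80% toxicity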
Large screens that a line does not name were inactive. Most compounds without a hit are left out; they make up all but 12% or so of the library.

COc1ccc(-c2cc3nc(C)c(CCC(=O)NCc4ccco4)c(C)n3n2)c(OC)c1	none
O=C1NC(=O)/C(=C/c2cccc([N+](=O)[O-])c2)N1	none (no result: MT stabilizer, Lmaj promast, Autophagy HCS)
Cc1ccc(Nc2nc(=O)c3cccnc3s2)c(Br)c1	none (no result: MT stabilizer, Lmaj promast, Autophagy HCS)
CCc1ccc(/C=C2\SC(=S)N(CCCC(=O)Nc3nccs3)C2=O)cc1	CHOP inh 78
CC(/C=C/c1ccco1)=N\NC(=O)c1cccc(Cl)c1	none
COc1ccc(NS(=O)(=O)c2cc(NC(=O)c3cnc(C)cn3)ccc2N2CCCC2)cc1	Lmaj promast 95.3 (no result: bCat nuc transl)
Cc1cnc(NC(=O)CSc2nc3ccccc3s2)s1	none (no result: bCat nuc transl)
Cc1nn(-c2ccccc2)c2c1C1(C(=O)Nc3ccccc31)N1C(=N2)Sc2ccccc21 (stereo not given)	Autophagy HCS active
CCCN(CCC)CC(O)CN(c1ccccc1)S(=O)(=O)c1ccc(C)cc1 (stereo not given)	Lmaj promast 97 (no result: bCat nuc transl)
CC(=O)OCC12COC3c4ccccc4OC(C)(CC1C)C3C2C (stereo not given)	none
C=CCC(CC(O)COCCC)C(=O)NNC(=S)Nc1ccccc1 (stereo not given)	none (no result: MT stabilizer, Lmaj promast, Autophagy HCS)
C/C(=C\C(=O)c1ccc(Br)cc1)NCc1ccc(C)cc1	CHOP inh 77 (no result: bCat nuc transl)
O=C(CCN1CCCCC1)c1ccccc1	Lmaj promast 74 (no result: bCat nuc transl)
CCCCOc1ccc(N2C(=O)CC(NCc3ccncc3)C2=O)cc1 (stereo not given)	none
CCCc1ccc(NS(=O)(=O)c2c(C)oc(C)c2C(=O)OC)cc1	none (no result: MT stabilizer, Lmaj promast, Autophagy HCS)
Cc1ccc(OCc2nnc(N)s2)cc1C	none (no result: MT stabilizer, Lmaj promast, Autophagy HCS)
CC(/C=C/c1ccccc1)=N/NC(=O)c1cc([N+](=O)[O-])cc([N+](=O)[O-])c1	Lmaj promast 82.9
COc1ccc(NC(=O)c2ccc(COc3ccccc3Br)o2)cc1OC	none
O=C(Nc1ccccc1)N1N=C(c2ccc(F)cc2)CC1c1ccc(F)cc1 (stereo not given)	Lmaj promast 92
O=C(C[n+]1cc2ccccc2c2ccccc21)c1ccccc1	Lmaj promast 99.3
COc1cc(NC(=O)c2csc(N)n2)cc(C(=O)Nc2cccc(C(F)(F)F)c2)c1	CHOP inh 79 (no result: MT stabilizer, Lmaj promast, Autophagy HCS)
COC(=O)Nc1[nH]ncc1[N+](=O)[O-]	none
COc1ccc(S(=O)(=O)N2CCCCCC2)cc1N(C)S(=O)(=O)c1ccc(C)cc1	Lmaj promast 51
C/C(NC1CCCCC1)=C(/C#N)C(=O)NCCN1CCOCC1	Lmaj promast 50
COc1ccccc1NS(=O)(=O)c1cc(NC(=O)c2cccs2)ccc1N1CCOCC1	none (no result: MT stabilizer, Lmaj promast, Autophagy HCS)
O=C(CN1CCCC1)NCC12CC3CC(CC(C3)C1)C2	none
Cn1c(-c2ccc(F)cc2)cnc1NCc1ccc(C#N)cc1	Lmaj promast 92
COc1ccccc1/C=C/C(=O)Nc1nc(N)n(-c2ccccc2)n1	none (no result: MT stabilizer, Lmaj promast, Autophagy HCS)
CCOC(=O)/C=C/C(=O)N1CCN(C(=O)/C=C/C(=O)OCC)CC1	none (no result: MT stabilizer, Lmaj promast, Autophagy HCS)
C/C(=C\C(=O)c1ncc(C(F)(F)F)cc1Cl)N(C)C	none
CCOC(=O)c1ccc(NS(=O)(=O)c2ccc(SC)cc2)cc1	CHOP inh 78.0
CCN(CC)P(=O)(Nc1ccc([N+](=O)[O-])cc1)c1c(C)nn(CCC#N)c1NC(=O)c1ccc(Cl)cc1Cl (stereo not given)	none
CCc1ccc(NC(=O)Cc2c(C(=O)O)n(C)c3ccccc23)cc1	none
CCc1ccccc1NC(=O)Cc1ccc(-n2cccc2)cc1	none
COC(=O)c1sccc1NC(=O)c1csc(C)c1	none
O=C(N/N=C\c1cc(Br)ccc1O)c1ccc(S(=O)(=O)N2CCCCC2)cc1	Lmaj promast 98.2
CCOC(=O)c1cnc(SCC(=O)Nc2sc(C)c(C)c2C#N)nc1N	CHOP inh 71
COc1ccc(OC)c(NC(=O)c2cc3c(Cl)nc4ccccc4c3s2)c1	Lmaj promast 72
Cn1cc(/C=N/Nc2ccccc2)c2ccccc21	Lmaj promast 63
CC1=CC(=O)C(C(C)C)=C/C1=N/OC(=O)c1cccc([N+](=O)[O-])c1	Lmaj promast 100 (no result: bCat nuc transl)
Cc1ccccc1N=C1SC(CC(=O)Nc2ccc3ccccc3c2)C(=O)N1Cc1ccccn1 (stereo not given)	Lmaj promast 98
CNc1cc(CSC)nc(SCc2ccc(Cl)cc2Cl)n1	CHOP inh 77
N#Cc1cccc(C(c2nnnn2C2CCCC2)N2CCCCCC2)c1 (stereo not given)	none
Cc1nn(CC(=O)OC(C)C(=O)Nc2ccccc2[N+](=O)[O-])c(C)c1[N+](=O)[O-] (stereo not given)	none
O=C(C[n+]1cccc2ccccc21)c1ccccc1	none
Cc1ccc(C)c(OCCCCCn2ccnc2)c1	Lmaj promast 100
CCOc1ccc(NS(=O)(=O)c2ccc3c(c2)oc(=O)n3C)cc1	none
Cc1ccc(NC(=O)CS(=O)(=O)c2c[nH]c3ccccc23)c(C)c1	none
O=C(Nc1ccc2oc(=O)ccc2c1)c1cc2ccccc2o1	none
O=C(Nc1ccccc1N1CCOCC1)C1CCN(S(=O)(=O)c2ccc(F)cc2)CC1	none
Cc1ccc2c(CC(=O)OCC(=O)Nc3ccc(Cl)cn3)coc2c1	Lmaj promast 51
CC/C(Cc1ccccc1)=N\NC(=O)c1cc([N+](=O)[O-])cc([N+](=O)[O-])c1	Lmaj promast 58.9
COc1ccc(C(=O)CSc2nc(N)nc(SC)c2C#N)cc1	none
COCCCN=C1NN=C(c2cc(C)n(Cc3ccco3)c2C)CS1	MT stabilizer 14, Lmaj promast 95 (no result: bCat nuc transl)
CC(=O)n1cc([C@H]2C=C(C(=O)N3CCN(Cc4ccc5c(c4)OCO5)CC3)O[C@@H](OCCCCO)C2)c2ccccc21	none
CC(c1cccnc1)N(C(=O)Nc1ccccc1)C1CCCCC1 (stereo not given)	Lmaj promast 78
CC(=O)Nc1ccccc1-c1nc2ccccc2nc1OCC(=O)c1ccc2ccccc2c1	none
Nc1cc(Cl)nc(N/N=C/c2c(O)ccc3ccccc23)n1	Lmaj promast 91
NC(=O)c1ccsc1NC(=O)CSc1nnc(Nc2ccccc2)s1	Lmaj promast 57
O/N=C/c1ccccc1OCc1ccc(Cl)cc1	CHOP inh 76
CC(C)C(O)(C#CCN1CCCC1)c1ccccc1 (stereo not given)	none
CCCNC(=O)c1ccc2snnc2c1	none
CCOC(=O)c1ccc2nc(NC(C)=O)sc2c1	none
COc1ccc(S(=O)(=O)N(CC(=O)NCCC(C)C)c2ccccc2)cc1OC	none
COc1ccccc1N1CCN(C(=O)NC23CC4CC(CC(C4)C2)C3)CC1	none
COc1ccc(-c2cc(C(F)(F)F)nc(NC3CCCC3)n2)cc1OC	CHOP inh 73
